# Results from ChEMBL document CHEMBL1671656, “Light-microscopic immunocytochemistry for gentamicin and its use for studying uptake of the drug in kidney” (Antimicrob Agents Chemother, 2009).
# Key:
# Format in all cases: ADME, organism-based
# Parameters in all cases: dose 16 mg/kg, route intravenous
# Settings in all cases: in vivo; call rule not given here
# [1] = Drug uptake in Wistar rat kidney proximal tubule S2 obtained after tissue digestion with 0.04% protease digestion for 2 hrs mins at 4 or 16 mg/kg, iv after 12 hrs post dose by light-microscopic immunocytochemistry
# Method in brief: (§1)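 Male Wistar rats (200–250 g) received a single tail-vein gentamicin dose (3 per time group), with saline-injected rats as controls. Under pentobarbital, rats were perfused with PBS, then 2% glutaraldehyde in 10 mM phosphate (pH 7.2), and kidneys postfixed overnight at 4°C. Paraffin sections (5 μm) were treated with 6% H₂O₂, 1.0% NaBH₄ and 1 N HCl, then protease at 30°C. Staining used rabbit anti-GM serum 1:5,000 (overnight, 4°C), then HRP anti-rabbit IgG with DAB.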
# [2] = Drug uptake in Wistar rat kidney proximal tubule S1 obtained after tissue digestion with 0.04% protease digestion for 2 hrs mins at 4 or 16 mg/kg, iv after 12 hrs post dose by light-microscopic immunocytochemistry; method in brief: as §1
# [3] = Drug uptake in Wistar rat kidney proximal tubule […] cells obtained after tissue digestion with 0.04% protease digestion for 15 mins at 4 or 16 mg/kg, iv after 12 hrs post dose by light-microscopic immunocytochemistry; method in brief: as §1
# [4] = Drug uptake in Wistar rat kidney collecting duct cells obtained after tissue digestion with 0.04% protease digestion for 15 mins at 4 or 16 mg/kg, iv after 12 hrs post dose by light-microscopic immunocytochemistry; method in brief: as §1
# [5] = Drug uptake in cytoplasm of Wistar rat kidney distal tubule cells obtained after tissue digestion with 0.04% protease digestion for 15 mins at 4 or 16 mg/kg, iv after 12 hrs post dose by light-microscopic immunocytochemistry; method in brief: as §1
# [6] = Drug uptake in Wistar rat Kidney endothelium cells obtained after tissue digestion with 0.04% protease digestion for 2 hrs mins at 4 or 16 mg/kg, iv after 1 hrs post dose by light-microscopic immunocytochemistry; method in brief: as §1
# [7] = Drug uptake in Wistar rat Kidney endothelium cells obtained after tissue digestion with 0.04% protease digestion for 15 mins to 60 mins at 4 or 16 mg/kg, iv after 1 hrs post dose by light-microscopic immunocytochemistry; method in brief: as §1
# [8] = Drug uptake in Wistar rat Kidney endothelium cells obtained after tissue digestion with 0.04% protease digestion for 15 mins to 2 hrs mins at 4 or 16 mg/kg, iv after 12 hrs post dose by light-microscopic immunocytochemistry; method in brief: as §1
# [9] = Drug uptake in Wistar rat Kidney glomeruli cells obtained after tissue digestion with 0.04% protease digestion for 15 mins to 2 hrs mins at 4 or 16 mg/kg, iv after 12 hrs post dose by light-microscopic immunocytochemistry; method in brief: as §1
# [10] = Drug uptake in Wistar rat Kidney Henle's loop cells obtained after tissue digestion with 0.04% protease digestion for 15 mins to 2 hrs mins at 4 or 16 mg/kg, iv after 12 hrs post dose by light-microscopic immunocytochemistry; method in brief: as §1
# [11] = Drug uptake in Wistar rat kidney collecting duct cells obtained after tissue digestion with 0.04% protease digestion for 30 mins at 4 or 16 mg/kg, iv after 12 hrs post dose by light-microscopic immunocytochemistry; method in brief: as §1
# [12] = Drug uptake in Wistar rat kidney collecting duct cells obtained after tissue digestion with 0.04% protease digestion for 2 hrs at 4 or 16 mg/kg, iv after 12 hrs post dose by light-microscopic immunocytochemistry; method in brief: as §1
# [13] = Drug uptake in cytoplasm of Wistar rat kidney distal tubule cells obtained after tissue digestion with 0.04% protease digestion for 2 hrs at 4 or 16 mg/kg, iv after 12 hrs post dose by light-microscopic immunocytochemistry; method in brief: as §1
# [14] = Drug uptake in nuclei of Wistar rat kidney distal tubule cells obtained after tissue digestion with 0.04% protease digestion for 15 mins at 4 or 16 mg/kg, iv after 12 hrs post dose by light-microscopic immunocytochemistry; method in brief: as §1
sequence,measurement,setting,value
GENTAMICIN,Drug uptake,[1],Active
same,Drug uptake,[2],Active
same,Drug uptake,[3],Not Active
same,Drug uptake,[4],Active
same,Drug uptake,[5],Active
same,Drug uptake,[6],Not Active
same,Drug uptake,[7],Active
same,Drug uptake,[8],Not Active
same,Drug uptake,[9],Not Active
same,Drug uptake,[10],Not Active
same,Drug uptake,[11],Active
same,Drug uptake,[12],Not Active
same,Drug uptake,[13],Not Active
same,Drug uptake,[14],Active
